Experimental data: ChEMBL document CHEMBL3352003, “Sulfonamides with Potent Inhibitory Action and Selectivity against the α-Carbonic Anhydrase from Vibrio cholerae” (ACS Med Chem Lett, 2014)

Test: Inhibition of Vibrio cholerae cytosolic carbonic anhydrase by stopped flow CO2 hydration assay
Procedure, shortened: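 Stopped-flow measurement of the enzyme-catalysed CO2 hydration activity; inhibition is reported as KI (nM).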

SMILES | Ki
NCCCC(=O)NCCc1ccc(S(N)(=O)=O)cc1 | 77 nM
N=C(N)NCCCC(=O)NCc1ccc(S(N)(=O)=O)cc1 | 6.4 nM
CC(=O)NC(CCCCN)C(=O)NCc1ccc(S(N)(=O)=O)cc1 (stereo unspecified) | 29.1 nM
CC(=O)NC(CCCCNC(=N)N)C(=O)NCCc1ccc(S(N)(=O)=O)cc1 (stereo unspecified) | 36.8 nM
CC(C)(C)OC(=O)/N=C(\NCCCC(=O)NCc1ccc(S(N)(=O)=O)cc1)NC(=O)OC(C)(C)C | 5.8 nM
CC(C)(C)OC(=O)NCCCC(=O)NCCc1ccc(S(N)(=O)=O)cc1 | 304 nM
CC(=O)NC(CCCCNC(=O)OC(C)(C)C)C(=O)Nc1cccc(S(N)(=O)=O)c1 (stereo unspecified) | 8.8 nM
CC(=O)NC(CCCCNC(=N)N)C(=O)NCc1ccc(S(N)(=O)=O)cc1 (stereo unspecified) | 8.8 nM
CC(=O)NC(CCCCN/C(=N/C(=O)OC(C)(C)C)NC(=O)OC(C)(C)C)C(=O)NCc1ccc(S(N)(=O)=O)cc1 (stereo unspecified) | 9.1 nM
CC(C)(C)OC(=O)NCCCC(=O)NCc1ccc(S(N)(=O)=O)cc1 | 6.1 nM
CC(C)(C)OC(=O)/N=C(\NCCCC(=O)NCCc1ccc(S(N)(=O)=O)cc1)NC(=O)OC(C)(C)C | 95.2 nM
N=C(N)NCCCC(=O)NCCc1ccc(S(N)(=O)=O)cc1 | 29.1 nM
CC(=O)NC(CCCCN/C(=N/C(=O)OC(C)(C)C)NC(=O)OC(C)(C)C)C(=O)NCCc1ccc(S(N)(=O)=O)cc1 (stereo unspecified) | 9.3 nM
CC(C)(C)OC(=O)NCCCC(=O)Nc1cccc(S(N)(=O)=O)c1 | 7.6 nM
CC(=O)NC(CCCCNC(=O)OC(C)(C)C)C(=O)NCCc1ccc(S(N)(=O)=O)cc1 (stereo unspecified) | 76.7 nM
CC(=O)NC(CCCCN)C(=O)NCCc1ccc(S(N)(=O)=O)cc1 (stereo unspecified) | 66.5 nM
NCCCC(=O)NCc1ccc(S(N)(=O)=O)cc1 | 65.3 nM
COC(=O)C(CCCCNC(=O)OCc1ccccc1)NC(=O)c1ccc(S(N)(=O)=O)cc1 (stereo unspecified) | 6.2 nM
CC(=O)NC(CCCCNC(=O)OC(C)(C)C)C(=O)NCc1ccc(S(N)(=O)=O)cc1 (stereo unspecified) | 8.9 nM
CC(C)(C)OC(=O)NCCCC(=O)Nc1ccc(S(N)(=O)=O)cc1 | 6.9 nM
